Measurements taken from PMC2791397 (Biochimica et biophysica acta, 2009).

Key:
yeast cells = assay: Cellular growth in the presence of varying concentrations of 3-AT; type: cell-based, budding yeast Saccharomyces cerevisiae; settings: 30°C, three to five days
Procedure, shortened: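 BY4742-background strains (MATα his3Δ1 leu2Δ0 lys2Δ0 ura3Δ0; isogenic MATa dot1Δ or hmt1Δ) made HIS+ by transformation with a 1.75 kb HIS3 fragment. GCN5 deleted with a gcn5::hisG-URA3-hisG fragment. Log-phase cells from rich medium were serially diluted, spotted onto SC –His plates containing varying 3-AT concentrations, and scored for growth.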

[1] = tested on: Imidazoleglycerol-phosphate dehydratase (His3p); settings: cited from earlier work
Hmt1p = Hmt1p (Saccharomyces cerevisiae, UniProt P38074); assay: Kinetic studies of Hmt1p-mediated H4 peptide methylation; type: biochemical, budding yeast Saccharomyces cerevisiae; settings: peptide 0.01 to 10 μM, 3.3 μM 3H-SAM, app. 25 ng GST-Hmt1p, pH 8.0, 30°C, 3 min; Hanes/Wolffe plot; average, n ranging from 2 to 8
Hmt1p, sequence (P38074 whole entry): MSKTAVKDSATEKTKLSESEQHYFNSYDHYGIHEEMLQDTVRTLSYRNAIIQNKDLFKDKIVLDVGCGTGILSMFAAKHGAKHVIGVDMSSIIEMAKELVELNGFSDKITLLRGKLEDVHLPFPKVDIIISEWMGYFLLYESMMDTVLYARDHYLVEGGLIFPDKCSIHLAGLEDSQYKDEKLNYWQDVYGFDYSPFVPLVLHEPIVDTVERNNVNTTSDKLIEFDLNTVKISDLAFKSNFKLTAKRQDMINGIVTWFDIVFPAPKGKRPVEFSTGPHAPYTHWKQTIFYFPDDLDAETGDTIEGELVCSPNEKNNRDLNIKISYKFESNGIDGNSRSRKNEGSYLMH

Molecule | sensitivity to 3-AT, dot1 deletion (yeast cells; dot1! cells, SC -His plates) | sensitivity to 3-AT, gcn5 deletion (yeast cells; gcn5! cells, SC -His plates) | resistance to 3-AT, gcn5 hmt1 double knockout (yeast cells; gcn5! hmt1! cells vs gcn5! strain, SC -His plates) | sensitivity to 3-AT, hmt1 deletion (yeast cells; hmt1! cells, 20- and 40-mM 3-AT plates, SC -His) | inhibition of Imidazoleglycerol-phosphate dehydratase [1] | Km (Hmt1p)
Nc1nc[nH]n1 [3-AT, 3-amino-1,2,4-triazole] | did not have an obvious effect | hypersensitive | significantly higher resistance to 3-AT | sustain higher concentrations of 3-AT | competitive inhibitor | –
Ac.K8: synthetic histone H4 peptide (residues 1–18) with acetyllysine at position 8 | – | – | – | – | – | 0.059 ± 0.02 µM
